Assay outcomes as filed in PubChem.
Shown are actives, neighbours in structure and some others; about 3.7% of the full set was active somewhere.
TAAR1 ag: human TAAR1 agonism; 0.99% of 360,000 active; activation, % at 3 µM; CHO RD-HGA16 TAAR1, Fluo-8 calcium fluorescence; vehicle wells 0%, saturating PEA agonist 100%;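 active = activation above the mean activation of all test compounds in the run plus 3 SD, cut at about 38% in these data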
Target sequence (Q96RJ0 whole entry, looked up): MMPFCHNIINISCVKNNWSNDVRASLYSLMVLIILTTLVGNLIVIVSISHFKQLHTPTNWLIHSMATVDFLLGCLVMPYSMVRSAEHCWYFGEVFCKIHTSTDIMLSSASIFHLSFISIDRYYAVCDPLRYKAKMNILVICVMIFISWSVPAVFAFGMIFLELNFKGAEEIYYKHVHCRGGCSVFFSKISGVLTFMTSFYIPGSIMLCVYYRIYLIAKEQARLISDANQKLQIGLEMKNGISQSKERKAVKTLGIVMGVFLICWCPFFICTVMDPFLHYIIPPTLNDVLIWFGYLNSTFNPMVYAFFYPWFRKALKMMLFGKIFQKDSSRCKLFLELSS
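Benchmarks: low control DMSO, high control PEA (EC100); System: CHO RD-HGA16 cells carrying human TAAR1 plus Gα16; Detection: Fluo-8 fluorescence, 5 s baseline then 140 s kinetic read; Schedule: 17-24 h plating, Fluo-8 75 min 37 °C, 30 min RT; Read-out basis: % activation from peak over basal fluorescence ratio, DMSO-to-PEA scaled.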
TAAR1 antagonist: antagonists of human TAAR1; AID 624466; inhibition, % at 3 µM; 1.5% of 360,000 active; CHO RD-HGA16 TAAR1, Fluo-8 calcium fluorescence, antagonist;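 active = inhibition above a per-plate cutoff, the mean inhibition of test compounds on that plate plus 3 SD, cut at about 49% in these data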;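 also: 0% = DMSO plus EC80 beta-PEA response and 100% = DMSO alone without agonist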
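Assay system: RD-HGA16 CHO cells with stable hTAAR1 and Gα16 / Reagent: EC80 β-phenethylamine stimulus / Doses: 3 µM, single point / Timing: dye loading 75 min at 37 °C, then 30 min room temperature / Measured by: Fluo-8 intracellular calcium dye fluorescence, real-time kinetic reads / Controls: vehicle wells and EC80 agonist wells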
HCV core dimer: HCV core protein dimerization inhibition. 0.33% of 300,000 active. AID 1899. inhibition, % at 5 µM. TR-FRET GST/Flag-core106 dimerization, 1536-well;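 active = inhibition above the mean of all tested compounds plus 3 SD, set per screening campaign, cut at about 45% in these data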
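System: GST/Flag-tagged HCV core106 proteins. Incubation: compound-protein-antibody incubation 4 h at 22.5 °C. Technique: HTRF with 340 nm excitation, 617/671 nm emission. Medium: KF-containing HEPES buffer, pH 7.45, DTT, CHAPS, BSA. Read-out: inhibition (%) from 671 over 617 nm ratio. Also added: Eu(K)-anti-GST 90 ng/mL plus XL665-anti-Flag 1 µg/mL.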
HCV NS3 hel inh: inhibitors of Hepatitis C virus NS3 helicase | 0.56% of 290,000 active | AID 1800 | inhibition, % at 10.9 µM | NS3 helicase DNA unwinding, Cy5 molecular beacon fluorescence;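 active = inhibition above the mean of all tested compounds plus 3 SD, set per campaign, cut at about 35% in these data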;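 also: 0% = DMSO wells and 100% = thioflavine S control wells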
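Assay system: hepatitis C virus NS3 helicase domain fragment enzyme. Also added: annealed dual-labelled DNA beacon duplex, ATP-started. Timing: 1 h reaction at 25 °C, ATP-initiated. Technique: Cy5 fluorescence at 0 and 60 min, beacon hairpin quenching. Evaluation: % inhibition of unwinding. Replication: one well per compound.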
rCAG binder: binds r(CAG) RNA repeats | r(CAG) RNA repeat, TO-PRO-1 dye displacement fluorescence | inhibition, % at 3 µM | 1.3% of 370,000 active | AID 651821;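 active = inhibition above the plate cutoff, the mean of all test compounds on that plate plus 3 SD, cut at about 35% in these data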;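 also: 0% = DMSO alone and 100% = 100 µM mitoxantrone as full dye displacement; higher means more dye released from RNA so lower well fluorescence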
Active calls of the source: *; / = no result shown.

SMILES	TAAR1 ag	TAAR1 antagonist	HCV core dimer	HCV NS3 hel inh	rCAG binder
Nc1nc(Nc2ccccc2F)sc1C(=O)c1ccccc1	48*	-15	-6	2	2
CCOC(=O)C1CCCN(C(=O)CNC(=O)c2nn(-c3ccc(OC)c(Cl)c3)c(=O)c3ccccc23)C1 (stereo not drawn)	38*	51*	3	-5	8
O=c1[nH]c2ccc(NC(=S)NCCc3ccccc3)cc2[nH]1	41*	29	0	3	6
CC(C)c1cc(-c2cc(C(=O)NCc3ccccc3)on2)nc(NCC2CC2)n1	68*	77*	1	/	2
CCCCNc1c(-c2ccc(SC(C)CC)c(OC)c2)nc2ccc(Cl)cn12 (stereo not drawn)	0	62*	/	/	-1
CCOC(=O)[C@]12CCCC3=C1N(CCC3)C(=O)[C@@H](CC(=O)NCc1cccc(C(F)(F)F)c1)C2	/	/	/	/	-1
O=C(COC(=O)c1cc(=O)[nH]c2ccccc12)Nc1nc(-c2ccccc2)cs1	7	50*	5	-2	17
CCCCCCCCN1C(=O)[C@@H](CC(=O)NCCCCc2ccccc2)C[C@@]2(C(=O)OC)C1=C[C@H](COCc1ccccc1)O[C@@H]2C	/	/	/	/	7
CCOC(=O)c1ccc(NC(=O)COc2ccc(-n3cnnn3)cc2)cc1	1	1	58*	-3	15
CS(=O)(=O)N[C@@H]1C[C@@H]2O[C@@H](CO)CC[C@@H]2O[C@@H]1CCc1ccc(/C=C/c2ccccc2)cc1	/	/	/	/	8
COC(=O)C(C(=O)OC)[C@H]1C=C[C@@H](C(=O)NS(=O)(=O)c2ccc(C)cc2)N(C(C)=O)C1	/	/	/	/	10
Cc1c(OC(C)C(=O)NC(Cc2c[nH]c3ccc(O)cc23)C(=O)O)ccc2c1oc(=O)c1ccccc12 (stereo not drawn)	1	10	-1	24	58*
CS(=O)(=O)N1CCN(C(=O)c2cc(-c3ccccc3)nc3ccccc23)CC1	11	12	-7	-2	6
O=C(CC1CCCC1)N1CC[C@H]2[C@H](CCCN2Cc2ccccc2)C1	/	/	/	/	0
COc1ccc(OC)c(CN2C(=O)c3ccnn3CC2(C)c2nnnn2C2CCCC2)c1 (stereo not drawn)	/	/	/	/	8
O=C(Nc1ccc2nc(-c3ccco3)c(-c3ccco3)nc2c1)NC1CC1	/	/	/	47*	/
CC(=O)c1ccc(S(=O)(=O)Nc2ccc(-c3ccc4nnc(C)n4n3)cc2)cc1	8	-2	58*	3	10
COc1ccc(-c2cc(-c3nnc(SCc4cccc5ccccc45)n3N)[nH]n2)cc1	/	/	/	/	16
O=C(CSc1nnc(-c2ccccc2)n1Cc1ccco1)Nc1ccc(OCc2ccccc2)cc1	/	/	/	/	8
COc1ccc(CNC(=O)Nc2nc(C(N)Cc3ccc(C(F)(F)F)cc3)cs2)cc1 (stereo not drawn)	44*	49*	/	/	10
CN(C(=O)c1ccccc1OCC(=O)Nc1ccc(Br)cc1)c1ccccc1	/	/	/	/	1
Cc1ccccc1N1CCN(C(=O)CCn2nnc3ccccc32)CC1	/	/	/	/	3
COc1ccc(-c2ccc3[nH]c4c(c3c2)CCN2C(=O)[C@@H]([C@H](C)O)[C@@H](N(C)C(=O)Nc3ccc(F)cc3)C[C@@H]42)cc1	7	49*	/	/	18
CCOC(=O)[C@]12CCCCC/C=C\1N(Cc1ccc(OC)cc1)C(=O)[C@H]2CC(=O)NCc1cccc2ccccc12	/	/	/	/	9
CN(C(=O)c1cccc(NC(=O)Cc2ccc([N+](=O)[O-])cc2)c1)C1CCCC1	8	10	/	/	1
Cc1cc(C)n(-c2nc3ccccc3s2)n1	-1	-6	1	7	0
CCCCOCCCNC(=O)C[C@H]1C[C@@]2(C(=O)OC)C(=C[C@H](C3CCCC3)O[C@@H]2C)N(Cc2ccco2)C1=O	/	/	/	/	6
CN(C)S(=O)(=O)c1cccc(NC(=O)c2ccc(COc3ccccc3)cc2)c1	15	77*	10	-6	8
C(=N\C(/N=C/c1ccco1)c1ccco1)/c1ccco1	1	3	2	25	10
O=C(NN=Cc1c(O)ccc2ccccc12)c1ccncc1	13	-15	/	/	-3
